Experiments:
[1] = DBH (dopamine beta-hydroxylase) activity expressed as Ki value determined by degree to which compound inhibited conversion of tyramine to octopamine
Outline: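 Bovine adrenal medulla DBH, purified in-house (sp act. 44 µmol/min/mg). Incubated at 37 °C, atmospheric pressure, in 0.2 M acetate pH 5.5 with 10 mM ascorbate, 20 mM fumarate, […] and 1300 units catalase. Octopamine formed from tyramine measured by reverse-phase HPLC with fluorescence detection (ex 275, em 315 nm). Six inhibitor and four substrate concentrations tested, DMSO ≤3% final, duplicates; Ki from Dixon analysis.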

[2] = target: T1, Dopamine beta-hydroxylase (Bos taurus, UniProt P15101); assay: Inhibitory activity against bovine adrenal dopamine beta-hydroxylase (DBH)
T1 sequence (P15101 whole entry): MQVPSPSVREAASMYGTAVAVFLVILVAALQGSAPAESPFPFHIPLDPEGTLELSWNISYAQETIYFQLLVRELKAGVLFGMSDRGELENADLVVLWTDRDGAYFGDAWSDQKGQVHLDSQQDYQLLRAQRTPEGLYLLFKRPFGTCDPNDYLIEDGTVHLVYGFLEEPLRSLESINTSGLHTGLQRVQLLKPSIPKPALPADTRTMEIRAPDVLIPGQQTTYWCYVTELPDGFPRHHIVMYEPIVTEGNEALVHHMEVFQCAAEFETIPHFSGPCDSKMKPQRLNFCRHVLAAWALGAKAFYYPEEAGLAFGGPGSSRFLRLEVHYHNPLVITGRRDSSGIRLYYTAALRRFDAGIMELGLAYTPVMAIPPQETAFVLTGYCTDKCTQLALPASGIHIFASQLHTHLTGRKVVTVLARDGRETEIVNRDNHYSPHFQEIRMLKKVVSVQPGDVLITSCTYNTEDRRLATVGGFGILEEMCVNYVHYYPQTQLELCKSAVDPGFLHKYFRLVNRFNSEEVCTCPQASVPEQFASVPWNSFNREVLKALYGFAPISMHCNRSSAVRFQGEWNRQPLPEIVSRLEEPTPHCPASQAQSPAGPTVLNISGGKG
Outline: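 Commercial bovine DBH, assayed by oxygen consumption on an oxygen electrode at 25.0 °C. Mixture contained 2 mM ascorbic acid, 10 mM sodium fumarate, catalase and 10 mM tyramine in 0.1 M sodium acetate pH 5.0. Rates corrected for nonenzymatic ascorbate oxidation. IC50 from duplicates in at least three separate experiments, mean ± SD.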

[3] = system: Rattus norvegicus; assay: Duration of activity of compound in SHR (spontaneous hypertensive rat) at the dose of 25 mg/kg (po); format: functional
Outline: (§1)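 Conscious SHR with a carotid catheter externalized at the nape, allowed about 48 h to recover from surgery. Dosed po at 09:00 with vehicle (50% PEG 400) or compound suspension, with treatments reversed the next day in a cross-over design. Mean arterial pressure recorded as 5 min averages and compared with vehicle by paired t test (mean ± SEM, p<0.05).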

[4] = system: Rattus norvegicus; assay: Duration of activity of compound in SHR (spontaneous hypertensive rat) at the dose of 100 mg/kg (po); format: functional; outline: as §1
[5] = system: Rattus norvegicus; assay: Duration of activity of compound in SHR (spontaneous hypertensive rat) at the dose of 50 mg/kg (po); format: functional; outline: as §1
[6] = system: Rattus norvegicus; assay: Mean arterial blood pressure was determined in SHR (spontaneous hypertensive rat) with administration at peroral dose of 25 mg/kg; format: functional; details: route oral; outline: as §1
[7] = system: Rattus norvegicus; assay: Mean arterial blood pressure was determined in SHR (spontaneous hypertensive rat) with administration at the dose of 100 mg/kg (po); format: functional; outline: as §1
[8] = system: Rattus norvegicus; assay: Mean arterial blood pressure was determined in SHR (spontaneous hypertensive rat) with administration at peroral dose of 50 mg/kg; format: functional; details: route oral; outline: as §1
[9] = system: Rattus norvegicus; assay: Mean arterial blood pressure was determined in SHR (spontaneous hypertensive rat) with control at a peroral dose of 100 mg/kg; format: functional; details: route oral; outline: as §1
[10] = system: Rattus norvegicus; assay: Mean arterial blood pressure was determined in SHR (spontaneous hypertensive rat) with control at a peroral dose of 25 mg/kg; format: functional; details: route oral; outline: as §1
[11] = system: Rattus norvegicus; assay: Mean arterial blood pressure was determined in SHR (spontaneous hypertensive rat) with control at a peroral dose of 50 mg/kg; format: functional; details: route oral; outline: as §1
[12] = Antihypertensive activity as ability to increase tissue DA/NE ratio of mesenteric artery 6 hr after oral administration in fasted SHR (spontaneous hypertensive rat) at the dose of 25 mg/kg (po); format: functional
Outline: (§2)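 Male fasted SHR given compound orally as a suspension in 50% PEG 400 (0.4 mL/100 g), or vehicle alone. Killed 6 h after dosing. Mesenteric artery homogenized in 0.2 M HClO4 with DTT, EGTA and DHBA internal standard. Catecholamines adsorbed on alumina, eluted with 0.1 M H3PO4, and DA and NE quantified by reverse-phase HPLC. Ratio reported as mean ± SD and compared with vehicle by 2-tailed t test.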

[13] = Antihypertensive activity determined as ability to increase tissue DA/NE ratio of mesenteric artery 6 hr after oral administration in fasted SHR (spontaneous hypertensive rat); format: functional; outline: as §2
[14] = Antihypertensive activity was determined by its ability to increase DA/NE ratio of mesenteric artery 6 hr after oral administration in fasted SHR at the dose of 50 mg/kg (po); format: functional; outline: as §2
[15] = Antihypertensive activity was determined by its ability to increase DA/NE ratio of mesenteric artery 6 hr after oral administration in fasted SHR (spontaneous hypertensive rat) at the dose of 100 mg/kg (po); format: functional; outline: as §2

SMILES | Ki [1] | IC50 [2] | also measured
Sc1nccn1CCc1cccs1 | 0.0255 µM | 0.114 µM | Duration [3]: <1 h; Duration [4]: 20 h; Duration [5]: 8 h; Mean arterial blood pressure [6]: 137 mmHg; Mean arterial blood pressure [7]: 126 mmHg; Mean arterial blood pressure [8]: 137 mmHg; Mean arterial blood pressure [9]: 170 mmHg; Mean arterial blood pressure [10]: 148 mmHg; Mean arterial blood pressure [11]: 172 mmHg; DA/NE ratio [12]: 0.214; DA/NE ratio [13]: 0.072; DA/NE ratio [14]: 0.269; DA/NE ratio [15]: 0.333
Fc1cc(F)cc(Cn2cc[nH]c2=S)c1 | 0.06 µM | 0.21 µM | –
Sc1nccn1Cc1cccs1 | 0.74 µM | 4.8 µM | –
Fc1ccc(Cn2ccnc2S)s1 | – | 4.6 µM | –
Sc1nccn1CCCCc1cccs1 | 1.4 µM | 3.6 µM | –
Sc1nccn1CCc1ccsc1 | 0.025 µM | 0.13 µM | –
Sc1nccn1CCCc1cccs1 | 0.48 µM | 1.9 µM | –
Cc1ccc(CCn2ccnc2S)s1 | 0.16 µM | 0.491 µM | –
Sc1nccn1Cc1ccsc1 | – | 5.3 µM | –
S=c1[nH]ccn1Cc1ccco1 | – | 6.3 µM | –
Sc1nccn1Cc1ccc(Cl)s1 | – | 1 µM | –
